From ChEMBL document CHEMBL1122378, “Antiallergic agents. 2. N-(1H-tetrazol-5-yl)-6-phenyl-2-pyridinecarboxamides” (1983)

Experiments:
Assay type in all cases: functional
Rattus norvegicus [1] = test: Antiallergic activity against passive cutaneous anaphylaxis (PCA) in male Sprague-Dawley rats after 1.0 mg/kg oral administration
Summary of the method: (§1)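 IgE antiserum raised in male Sprague-Dawley rats (ca. 200 g) by immunization with Ascaris suum extract (2 then 0.2 mg protein), bled 2 weeks after the second dose. Recipients got 0.05 mL diluted antiserum intracutaneously on the back. Blued area (product of two diameters) was read at 30 min.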

Rattus norvegicus [2] = test: Antiallergic activity against passive cutaneous anaphylaxis (PCA) in male Sprague-Dawley rats after 3.0 mg/kg oral administration; summary of the method: as §1
Rattus norvegicus [3] = test: Inhibition of passive cutaneous anaphylaxis in male Sprague-Dawley rats following 0.3 mg/kg p.o. administration; Not significant.; settings: route oral; summary of the method: as §1
Rattus norvegicus [4] = test: Antiallergic activity against passive cutaneous anaphylaxis (PCA) in male Sprague-Dawley rats after 3.0 mg/kg oral administration;not statistically significant; summary of the method: as §1
Rattus norvegicus [5] = test: Inhibition of passive cutaneous anaphylaxis in male Sprague-Dawley rats following 1 mg/kg p.o. administration; Not significant.; settings: route oral; summary of the method: as §1
Rattus norvegicus [6] = test: Antiallergic activity against passive cutaneous anaphylaxis (PCA) in male Sprague-Dawley rats after 3.0 mg/kg oral administration;p<0.1; summary of the method: as §1
Rattus norvegicus [7] = test: Inhibition of passive cutaneous anaphylaxis in male Sprague-Dawley rats following 10 mg/kg p.o. administration.; settings: route oral; summary of the method: as §1
Rattus norvegicus [8] = test: Antiallergic activity against passive cutaneous anaphylaxis (PCA) in male Sprague-Dawley rats after 0.3 mg/kg oral administration; summary of the method: as §1
Rattus norvegicus [9] = test: Antiallergic activity against passive cutaneous anaphylaxis (PCA) in male Sprague-Dawley rats after 0.3 mg/kg oral administration;p<0.1; summary of the method: as §1
Rattus norvegicus [10] = test: Antiallergic activity against passive cutaneous anaphylaxis (PCA) in male Sprague-Dawley rats after 10.0 mg/kg oral administration;not statistically significant; summary of the method: as §1

Nc1ccc(-c2cccc(C(=O)Nc3nn[nH]n3)n2)cc1
inhibition in vivo at 1 mg/kg (Rattus norvegicus [1]): 62% | inhibition in vivo at 3 mg/kg (Rattus norvegicus [2]): 81% | inhibition in vivo at 0.3 mg/kg (Rattus norvegicus [3]): 11%

Cc1cc(C(=O)Nc2nn[nH]n2)nc(-c2ccc(N(C)C)cc2)c1
inhibition in vivo at 3 mg/kg (Rattus norvegicus [4]): 24%

Cc1ccc(-c2cc(C(C)C)cc(C(=O)Nc3nn[nH]n3)n2)cc1
inhibition in vivo at 1 mg/kg (Rattus norvegicus [5]): 20% | inhibition in vivo at 3 mg/kg (Rattus norvegicus [6]): 42%

Cc1cc(C(=O)Nc2nn[nH]n2)nc(-c2ccc(C(C)C)cc2)c1
inhibition in vivo at 1 mg/kg (Rattus norvegicus [1]): 34% | inhibition in vivo at 3 mg/kg (Rattus norvegicus [2]): 100%

Cc1ccc(-c2cc(CC(C)C)cc(C(=O)Nc3nn[nH]n3)n2)cc1
inhibition in vivo at 1 mg/kg (Rattus norvegicus [5]): 9% | inhibition in vivo at 3 mg/kg (Rattus norvegicus [2]): 52%

CCCCc1ccc(-c2cc(OC)cc(C(=O)Nc3nn[nH]n3)n2)cc1
inhibition in vivo at 1 mg/kg (Rattus norvegicus [5]): 29% | inhibition in vivo at 3 mg/kg (Rattus norvegicus [2]): 61% | inhibition in vivo at 10 mg/kg (Rattus norvegicus [7]): 92%

Cc1ccc(-c2cc(C)cc(C(=O)Nc3nn[nH]n3)n2)cc1
inhibition in vivo at 1 mg/kg (Rattus norvegicus [1]): 80% | inhibition in vivo at 3 mg/kg (Rattus norvegicus [2]): 100% | inhibition in vivo at 0.3 mg/kg (Rattus norvegicus [8]): 51%

COc1cccc(-c2cc(Cl)cc(C(=O)Nc3nn[nH]n3)n2)c1
inhibition in vivo at 1 mg/kg (Rattus norvegicus [1]): 51% | inhibition in vivo at 3 mg/kg (Rattus norvegicus [2]): 95% | inhibition in vivo at 0.3 mg/kg (Rattus norvegicus [8]): 32%

COc1ccc(-c2cc(OC)cc(C(=O)Nc3nn[nH]n3)n2)cc1
inhibition in vivo at 1 mg/kg (Rattus norvegicus [5]): 25% | inhibition in vivo at 3 mg/kg (Rattus norvegicus [2]): 60%

COc1cc(C(=O)Nc2nn[nH]n2)nc(-c2ccccc2OC)c1
inhibition in vivo at 0.3 mg/kg (Rattus norvegicus [9]): 35% | inhibition in vivo at 1 mg/kg (Rattus norvegicus [5]): 41% | inhibition in vivo at 3 mg/kg (Rattus norvegicus [2]): 68%

CC(=O)Nc1ccc(-c2cc(C)cc(C(=O)Nc3nn[nH]n3)n2)cc1
inhibition in vivo at 3 mg/kg (Rattus norvegicus [4]): 32%

CCOc1cc(C(=O)Nc2nn[nH]n2)nc(-c2ccccc2)c1
inhibition in vivo at 1 mg/kg (Rattus norvegicus [5]): 29% | inhibition in vivo at 3 mg/kg (Rattus norvegicus [6]): 51%

O=C(Nc1nn[nH]n1)c1cc(Cl)cc(-c2ccccc2)n1
inhibition in vivo at 1 mg/kg (Rattus norvegicus [1]): 40%

CCOc1cc(C(=O)Nc2nn[nH]n2)nc(-c2ccc(C)cc2)c1
inhibition in vivo at 1 mg/kg (Rattus norvegicus [1]): 65% | inhibition in vivo at 0.3 mg/kg (Rattus norvegicus [3]): 26%

Cc1cc(C(=O)Nc2nn[nH]n2)nc(-c2ccc(N)cc2)c1
inhibition in vivo at 0.3 mg/kg (Rattus norvegicus [9]): 54% | inhibition in vivo at 1 mg/kg (Rattus norvegicus [1]): 75% | inhibition in vivo at 3 mg/kg (Rattus norvegicus [2]): 100%

Nc1ccc(-c2cc(Cl)cc(C(=O)Nc3nn[nH]n3)n2)cc1
inhibition in vivo at 1 mg/kg (Rattus norvegicus [1]): 100% | inhibition in vivo at 3 mg/kg (Rattus norvegicus [2]): 100% | inhibition in vivo at 0.3 mg/kg (Rattus norvegicus [8]): 39%

COc1cccc(-c2cc(C)cc(C(=O)Nc3nn[nH]n3)n2)c1
inhibition in vivo at 1 mg/kg (Rattus norvegicus [5]): 25% | inhibition in vivo at 3 mg/kg (Rattus norvegicus [2]): 65%

COc1cc(C(=O)Nc2nn[nH]n2)nc(-c2ccc(C)cc2)c1
inhibition in vivo at 1 mg/kg (Rattus norvegicus [1]): 42% | inhibition in vivo at 0.3 mg/kg (Rattus norvegicus [3]): 16%

COc1cc(C(=O)Nc2nn[nH]n2)nc(-c2ccc(C(C)C)cc2)c1
inhibition in vivo at 1 mg/kg (Rattus norvegicus [1]): 54% | inhibition in vivo at 0.3 mg/kg (Rattus norvegicus [3]): 29%

CCc1ccc(-c2cc(OC)cc(C(=O)Nc3nn[nH]n3)n2)cc1
inhibition in vivo at 1 mg/kg (Rattus norvegicus [1]): 43% | inhibition in vivo at 0.3 mg/kg (Rattus norvegicus [8]): 23%

O=C(Nc1nn[nH]n1)c1cc(Cl)cc(-c2ccc([N+](=O)[O-])cc2)n1
inhibition in vivo at 10 mg/kg (Rattus norvegicus [10]): 48% | inhibition in vivo at 3 mg/kg (Rattus norvegicus [4]): 23%

CCOc1cc(C(=O)Nc2nn[nH]n2)nc(-c2ccc(N(CC)CC)cc2)c1
inhibition in vivo at 1 mg/kg (Rattus norvegicus [1]): 66% | inhibition in vivo at 0.3 mg/kg (Rattus norvegicus [8]): 44%

COc1cc(C(=O)Nc2nn[nH]n2)nc(-c2cccc(Cl)c2)c1
inhibition in vivo at 3 mg/kg (Rattus norvegicus [2]): 34% | inhibition in vivo at 10 mg/kg (Rattus norvegicus [7]): 64%

CCN(CC)c1ccc(-c2cc(C)cc(C(=O)Nc3nn[nH]n3)n2)cc1
inhibition in vivo at 0.3 mg/kg (Rattus norvegicus [3]): 19%

COc1cc(C(=O)Nc2nn[nH]n2)nc(-c2ccc(NC(C)=O)cc2)c1
inhibition in vivo at 1 mg/kg (Rattus norvegicus [1]): 0% | inhibition in vivo at 3 mg/kg (Rattus norvegicus [4]): 27% | inhibition in vivo at 10 mg/kg (Rattus norvegicus [7]): 100%

CCc1ccc(-c2cccc(C(=O)Nc3nn[nH]n3)n2)cc1
inhibition in vivo at 0.3 mg/kg (Rattus norvegicus [9]): 14% | inhibition in vivo at 1 mg/kg (Rattus norvegicus [5]): 39%

CCc1cc(C(=O)Nc2nn[nH]n2)nc(-c2ccc(C)cc2)c1
inhibition in vivo at 0.3 mg/kg (Rattus norvegicus [3]): 33%

Cc1ccccc1-c1cc(Cl)cc(C(=O)Nc2nn[nH]n2)n1
inhibition in vivo at 10 mg/kg (Rattus norvegicus [10]): 24%

CCCCc1cc(C(=O)Nc2nn[nH]n2)nc(-c2ccccc2)c1
inhibition in vivo at 1 mg/kg (Rattus norvegicus [1]): 56% | inhibition in vivo at 3 mg/kg (Rattus norvegicus [2]): 71% | inhibition in vivo at 10 mg/kg (Rattus norvegicus [7]): 100%

CCCc1ccc(-c2cc(OC)cc(C(=O)Nc3nn[nH]n3)n2)cc1
inhibition in vivo at 1 mg/kg (Rattus norvegicus [1]): 73% | inhibition in vivo at 3 mg/kg (Rattus norvegicus [2]): 93% | inhibition in vivo at 0.3 mg/kg (Rattus norvegicus [3]): 32%

COc1ccc(-c2cc(Cl)cc(C(=O)Nc3nn[nH]n3)n2)cc1
inhibition in vivo at 1 mg/kg (Rattus norvegicus [1]): 43% | inhibition in vivo at 3 mg/kg (Rattus norvegicus [2]): 100% | inhibition in vivo at 0.3 mg/kg (Rattus norvegicus [8]): 40%

CCCCc1cc(C(=O)Nc2nn[nH]n2)nc(-c2cccc(C)c2)c1
inhibition in vivo at 1 mg/kg (Rattus norvegicus [1]): 36% | inhibition in vivo at 3 mg/kg (Rattus norvegicus [2]): 82% | inhibition in vivo at 10 mg/kg (Rattus norvegicus [7]): 100%

Cc1ccc(-c2cccc(C(=O)Nc3nn[nH]n3)n2)cc1
inhibition in vivo at 1 mg/kg (Rattus norvegicus [1]): 67% | inhibition in vivo at 0.3 mg/kg (Rattus norvegicus [3]): 21%
